Assay: Toxicity liver stage against HepG2, at 10uM
Type: cell-based
Parameters: test concentration 10 uM, cell line HepG2-A16-CD81EGFP
Details: human, HepG2-A16-CD81EGFP cells; read-out: INHIBITION
Procedure, shortened: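 Uninfected HepG2-A16-CD81EGFP cells, 3 × 10^3 per well, 1536-well, plated on prespotted compound at 10 μM final, parasite-free screening media added to match infected plates; puromycin 10 μM positive, DMSO 0.5% negative; run in parallel with 48 h PbLuc assay at 37 °C, 5% CO2; viability by CellTiter-Glo luminescence, normalized to controls.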

Row | SMILES | cytotoxicity at 10 µM
1 | Cc1ccc(CNC2(Cc3cc(-c4ccc(F)cc4)on3)COC2)o1 | 8.13%
2 | Cc1cccc2c1nc1n2[C@@H](CNC(=O)NC(C)C)COC1 | 0.0962%
3 | O=C(Nc1ccccc1)[C@H]1CN2CC[C@H]1C[C@@H]2Cn1cc(CCO)nn1 | -0.843%
4 | O=C(c1cccnc1Oc1ccc(Cl)cc1)N1CC[C@@H](O)C1 | -3.36%
5 | CCOc1ccc(NC(=O)C2OC(c3cccs3)=NN2C(C)=O)cc1 (stereo not drawn) | 4.77%
6 | CC(C)CCc1n[nH]c(C(=O)O)c1Br | -3.09%
7 | O=C1CC(c2ccccc2)c2c(c(C(=O)O)cn2-c2ccccc2)N1 (stereo not drawn) | -0.0616%
8 | CN1CCN(C(=O)c2cc3sccc3n2Cc2ccccc2)CC1 | 4.38%
9 | CCc1cnc(N2CCC3(CC2)CCN(c2cnn(C)c2)C3=O)nc1 | -2.2%
10 | CNC(=O)C1CCC2(CCN(c3ncc(C)cn3)CC2)CO1 (stereo not drawn) | -4.66%
11 | CN(C)C(=O)CN1CCC2(CCCN(c3ncc(F)cn3)C2)C1=O (stereo not drawn) | 9.51%
12 | CC(C)CNc1nc(C(=O)/N=c2\[nH]nc(C(C)(C)C)s2)cs1 | 9.6%
13 | CC(C)CC(=O)N1CCCn2cnc(CN3CCCC3=O)c2C1 | -6.42%
14 | c1cnc(N2CCCC(Cc3nccs3)C2)nc1 (stereo not drawn) | 0.45%
15 | CC(C)C(=O)NCCc1cc2nc(-c3ccncc3)ccn2n1 | 4.94%
16 | CCCS(=O)(=O)N1CCN(C(C)(C)CO)CC1 | -0.45%
17 | Cc1nn(C)c(Cl)c1C1CCCN1c1ncnc2c1CCC2 (stereo not drawn) | 19.1%
18 | CCCn1cc(NC(=O)Nc2ccc(F)c(C(=O)NC)c2)cn1 | 6.98%
19 | CCOc1ccccc1C(=O)NCc1nncn1C1CC1 | 3.3%
20 | COc1cc(CNC(=O)c2cc(Cl)ccc2F)ccn1 | -2.69%
21 | O=C(c1ccc(CN2CCCC2)cc1)N1CCCC(n2cccn2)C1 (stereo not drawn) | -1.88%
22 | CC(NC(=O)NC1CC1)c1nc(-c2ccccc2)cs1 (stereo not drawn) | -5.83%
23 | CCOCCN1CCN(CCOC)CC1C (stereo not drawn) | -4.2%

Row | SMILES | cytotoxicity at 10 µM
24 | O=C(c1ccc(O)nc1)N1CCc2ccc(O)cc2C1 | -8.77%
25 | OC(CNCCn1cccn1)COc1cccc(C(F)(F)F)c1 (stereo not drawn) | -19.7%
26 | O=C(NC1CCC(O)CC1)c1cnc2c(cnn2C2CCCC2)c1 (stereo not drawn) | -3.79%
27 | COc1ccc(CNCC2CN(C3CC3)CCO2)cc1F (stereo not drawn) | -12.4%
28 | CN(CCc1ccncc1)Cc1nccn1Cc1ccccc1 | 15.1%
29 | COc1ccc(CN(C)Cc2cccc(C#N)c2)c(OC)c1 | -4.48%
30 | CC(=O)NCCNC(=O)NCCCc1cccc(F)c1 | 10.5%
31 | CS(=O)(=O)NCCNC(=O)c1cnc(-c2ccccc2)nc1 | 5.3%
32 | COc1ccc(Oc2ccc(CNC(=O)C(C)n3cncn3)cn2)cc1 (stereo not drawn) | 5.42%
33 | CCCN1CCN(C(=O)c2cccnc2-n2cncn2)CC1 | 5.28%
34 | O=C(CCCOc1ccccc1F)Nc1cc[nH]n1 | -11%
35 | CC(NC(=O)C(C)(C)C#N)c1ccc(OCC2CC2)c(F)c1 (stereo not drawn) | 2.31%
36 | Cc1ccc(S(N)(=O)=O)cc1C(=O)NCC1Cc2ccccc2O1 (stereo not drawn) | 3.04%
37 | NC(=O)C1CCN(C(=O)Cc2ccc(Cl)c(Cl)c2)CC1 | 5.82%
38 | Cc1ccsc1C(=O)NC(C)c1ccc2c(c1)CCC(=O)N2 (stereo not drawn) | -12.4%
39 | Cc1cnc(CCNC(Cc2ccncc2)C(F)(F)F)s1 (stereo not drawn) | 24.4%
40 | O=C1NCCCCC1NCc1csc(-c2ccsc2)n1 (stereo not drawn) | 3.27%
41 | O=C(O)CSc1nc(-c2ccc3c(c2)CCC3)n[nH]1 | 1.88%
42 | CCCC(C#N)NC(=O)Cc1csc(CC)n1 (stereo not drawn) | -2.08%
43 | CC(C)CCN(C(=O)CCn1cc(S(N)(=O)=O)cn1)C1CC1 | 3.92%
44 | COc1ccnc(NC2CCN(CC(=O)N3CCCC3)CC2)n1 | -7.88%
45 | CC1CN=C(N2CCN(C(=O)Nc3nc(-c4ccccc4)ns3)CC2)S1 (stereo not drawn) | 10.6%
46 | CNS(=O)(=O)c1cccc(C(C)NCc2ccccc2)c1 (stereo not drawn) | -2.29%

Row | SMILES | cytotoxicity at 10 µM
47 | Cn1c(C(=O)N2CCC(C(=O)N3CCCC3)CC2)c(Cl)c2ccccc21 | 3.12%
48 | CC(=O)c1ccccc1C(=O)NCC1(CO)CC1 | -18.9%
49 | Cn1cc(CN2CCOCC3(CCN(C4CCOCC4)C3)C2)cn1 (stereo not drawn) | -3.92%
50 | COCC1CC2(CCN(Cc3cccnc3)CC2)CN1C(C)C (stereo not drawn) | -4.21%
51 | COCCN1C[C@@H]2[C@@H](OC)CCN(C(=O)c3cccc(OC)c3)[C@@H]2C1 | -1.01%
52 | Cc1ccc(NC2(C(=O)NCc3c(C)n[nH]c3C)CCCC2)cc1 | 3.73%
53 | O=S(=O)(NCC1CCCN(Cc2ccccc2F)C1)C1CC1 (stereo not drawn) | -8.27%
54 | COc1cc2c(cc1C(=O)N1CCCCC1c1ccccn1)CCC2 (stereo not drawn) | -2.8%
55 | CCOCCn1nc(C)cc1C(=O)N1CC(C)(C)[C@@](C)(O)C1 | 0.301%
56 | CN(C)c1ccc(C(=O)N2CCCN(C3CCCCC3)CC2)cn1 | -6.46%
57 | Cn1cc(Cl)c(CN(Cc2ccsc2)CC2CCCO2)n1 (stereo not drawn) | -3.84%
58 | O=C(O)[C@@H]1CN(C(=O)CCC(F)(F)F)C[C@H]1c1ccncc1 | 0.108%
59 | O=C(c1cnn[nH]1)N1CCCC1c1nc2cc(F)ccc2[nH]1 (stereo not drawn) | 2.68%
60 | CC(O)Cc1cn(CC2CCN(c3nccc4occc34)CC2)nn1 (stereo not drawn) | -6.64%
61 | CCOCC(=O)N1CCC(c2nccn2C)CC1 | -53.4%
62 | Cc1cc(C)cc(CN2CCN(Cc3cc(C#N)n(C)c3)CC2=O)c1 | 6.24%
63 | CN(C)c1nc(NCCc2ccccn2)ncc1F | -4.84%
64 | COc1ccc(C(=O)NCc2ccon2)cc1F | 0.824%
65 | CCCN1CCCC2(CCN(c3nccc(OC)n3)C2)C1=O (stereo not drawn) | -4.74%
66 | CCNC(=O)[C@@H]1C[C@@H](N)CN1C(=O)c1[nH]c2ccccc2c1CC | 0.106%
67 | COc1ccc(C(=O)N2CCC(Oc3ccccc3C)(C(=O)O)CC2)o1 | 13.2%
68 | O=C(O)C(c1cccc2c1OCC2)N1CCC(N2CCSCC2)CC1 (stereo not drawn) | 6.14%
69 | Cc1ccnc(NCCNC(=O)c2ccccc2NCC(=O)O)c1 | -12.7%

Row | SMILES | cytotoxicity at 10 µM
70 | Cc1cc(C)n(CCNC(=O)c2ncc[nH]2)c(=O)n1 | 2.84%
71 | CCc1cnc(C)nc1NCCN1CCCCCC1 | -10.8%
72 | CC(=O)Nc1cccc(C(=O)Nc2cnc3n2CCCC3)c1 | 4.36%
73 | CC(C)NC(=O)c1nnn(-c2cccc(C(F)(F)F)c2)c1N | -11.5%
74 | COc1cccc(S(=O)(=O)N2CCC(O)(CN(C)C)C2)c1 (stereo not drawn) | 3.85%
75 | COC(=O)c1cccn1C1CCN(C(=O)c2ccc(C)cc2O)CC1 | -6.97%
76 | O=C(c1cccn1Cc1cccs1)N1CCC(C(=O)N2CCCC2)CC1 | -1.23%
77 | Cc1cc(CN(C)C2CCCN(Cc3noc(C4CC4)n3)C2)on1 (stereo not drawn) | -1.68%
78 | O=C(NCc1ccccc1Cn1cncn1)C1CCC1 | -4.43%
79 | O=C(CCCOc1ccc(F)cc1F)N1CCCC(n2cccn2)C1 (stereo not drawn) | -4.75%
80 | CC(=O)Nc1nc(CN2CCn3c(C)nnc3C2)cs1 | -1.68%
81 | CCNC(=O)CNCc1c(C(C)C)nn(C)c1N1CCOCC1 | -6.45%
82 | Cc1ccc(C(CNC(=O)NCc2ccccn2)N2CCOCC2)o1 (stereo not drawn) | -14.9%
83 | CCc1ocnc1C(=O)N1CCCC1c1noc(C(C)C)n1 (stereo not drawn) | -8.69%
84 | CCOc1ncccc1CNC(=O)N1CCC(n2cncn2)CC1 | -1.26%
85 | CN(C)c1ncccc1CNS(=O)(=O)c1c(F)cccc1F | -9.91%
86 | COC(=O)c1cccn1C1CCN(Cc2cccnc2)CC1 | -25.6%
87 | Cc1cn2nc(N3CCCCC3Cn3cccn3)sc2n1 (stereo not drawn) | -1.14%
88 | O=C(c1ccc(NC2CC2)nc1)N1CCC(Nc2cccnn2)CC1 | -12.6%
89 | CC(C)c1nc2c(n1C)CCN(CC(=O)Nc1ccncc1)C2 | 0.698%
90 | CCN(Cc1ccc(OC)c(F)c1)Cc1nc2c(cnn2C)c(=O)[nH]1 | 2.2%
91 | CC(=O)N(Cc1noc(C)n1)C1CCN(Cc2ncc(C(C)C)o2)C1 (stereo not drawn) | -13.2%
92 | Cn1cnnc1C1CCCN(C(=O)c2cc(Cl)cc(Cl)c2)C1 (stereo not drawn) | -9.91%

Row | SMILES | cytotoxicity at 10 µM
93 | Cc1cnn(CC2CCCN2C(=O)c2cccc3c2OCO3)c1 (stereo not drawn) | -5.25%
94 | Cc1cc(NC(=O)C(C)N2CCN(c3nccs3)CC2)on1 (stereo not drawn) | -12.6%
95 | Cc1cc(C)n(CC2CN(CC(=O)Nc3nncs3)CCO2)n1 (stereo not drawn) | -2.97%
96 | Cc1cnn(C2CCCN(C(=O)c3ccc(N(C)C)nn3)C2)c1 (stereo not drawn) | -5.36%
97 | COc1c(CNCc2ccc(CN(C)C)cc2)c(C(C)C)nn1C | -11.2%
98 | Cc1cc(CN(C)C(=O)c2cccc(N3CCCC3=O)c2)no1 | 0.376%
99 | CN(C)c1ncccc1CNC(=O)N1CCCC1CN1CCCCC1 (stereo not drawn) | -0.986%
100 | O=C(NC1CCN(c2snc3ccccc23)CC1)C1CCC1 | 4.5%
101 | Cc1nc(C)n(C2CCCN(C(=O)c3csnn3)C2)n1 (stereo not drawn) | -5.48%
102 | COc1ccc(C(=O)N2CCCC(CNS(C)(=O)=O)C2)cc1F (stereo not drawn) | -5.45%
103 | Cc1cc(NC(=O)C(C)N2CCCN(c3nccs3)CC2)on1 (stereo not drawn) | 1.79%
104 | COc1cccc(CN2CCC3(CC2)CCN(c2ncccn2)C3)c1 | -7.46%
105 | CCS(=O)(=O)N1CCOCC2(CCN(c3ccccn3)C2)C1 (stereo not drawn) | 5.66%
106 | CN1CCN(Cc2cn3c(n2)CN(C2CCOCC2)CC3)CC1 | 3.91%
107 | c1cc(CN2C[C@@H]3OCCN(CCN4CCCC4)[C@@H]3C2)cs1 | -1.46%
108 | CCOCC1CN(Cc2nccs2)Cc2nn(CC3CC3)cc21 (stereo not drawn) | -1.81%
109 | O=C(O)c1cc2c(nc1-c1ccsc1)CCN(C1CCOC1)CC2 (stereo not drawn) | 15%
110 | CN(C)C(=O)CN1CCOCC2(C1)CN(c1ncccn1)CCO2 (stereo not drawn) | 1.71%
111 | CC1c2ncc(CN3CCN(C)CC3)n2CCN1Cc1ccc(F)cc1 (stereo not drawn) | 2.49%
112 | Cc1ncsc1CN1CC[C@H]2OCC[C@@]2(C(=O)N2CCOCC2)C1 | 6.91%
113 | CN(C)c1nc2c(c(N(C)C)n1)CCN(C(=O)CN1C[C@H]3CC[C@@H]1C3)C2 | 4.45%

— ChEMBL document CHEMBL4513216, “Probing the Open Global Health Chemical Diversity Library for Multistage-Active Starting Points for Next-Generation Antimalarials” (ACS Infect Dis, 2020)
